High-throughput results deposited in PubChem BioAssay by several laboratories.
Shown are actives, neighbours in structure and some others; about 1.2% of the full set was active somewhere.
ASAP1 inh = inhibitors of human ASAP1 ArfGAP activity, primary screen, biochemical, fluorescence polarization; Arf-GAP with SH3 domain, ANK repeat and PH domain-containing protein 1 (Homo sapiens), …; AID 624377, 2012; ASAP1-stimulated ARF1 GTP hydrolysis, GDP FP detection; 360,000 compounds, 0.19% hits; inhibition, % at 16.5 µM; in the data active = inhibition above about 25%;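 also: 0% = vehicle with enzyme and substrate and 100% = no enzyme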
Target sequence (Q9ULH1 325-724 limits assumed): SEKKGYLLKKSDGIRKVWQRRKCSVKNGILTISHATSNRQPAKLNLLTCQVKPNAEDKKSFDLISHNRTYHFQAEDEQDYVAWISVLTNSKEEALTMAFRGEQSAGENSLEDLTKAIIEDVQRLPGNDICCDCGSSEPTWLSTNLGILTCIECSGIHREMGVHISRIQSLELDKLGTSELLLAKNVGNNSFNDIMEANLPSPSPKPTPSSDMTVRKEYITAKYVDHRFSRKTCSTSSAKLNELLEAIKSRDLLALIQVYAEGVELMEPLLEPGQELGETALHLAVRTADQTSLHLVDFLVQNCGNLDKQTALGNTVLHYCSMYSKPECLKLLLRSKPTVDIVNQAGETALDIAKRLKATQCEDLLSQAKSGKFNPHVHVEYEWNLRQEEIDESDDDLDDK
CR mimetic SO = reduction of superoxide in aged yeast, primary screen, HTS | superoxide response (% of plate mean), % at 10 µM | S. cerevisiae aged cells, superoxide DHE fluorescence; hits give low values | AID 2690, 2010 | 330,000 compounds, 0.18% hits;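 active = superoxide response under a set limit, about three screen SD below normal, cut at about 65% in these data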;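 also: yeast aged for seven days with compound at 30 °C before DHE staining; 100% = average MFI of all compound-treated wells on the plate with controls excluded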
ARFGAP1 inh = inhibitors of rat ARFGAP1 GAP activity, primary screen, biochemical, fluorescence polarization, GDP tracer | inhibition, % at 16.5 µM | 360,000 compounds, 0.26% hits | ADP-ribosylation factor GTPase-activating protein 1 (Rattus norvegicus), Q62848 | Arfgap1-stimulated ARF1 GTP hydrolysis, GDP FP detection;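 active = inhibition above a per-plate limit, mean inhibition of low control wells plus 3 SD, cut at about 25% in these data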;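 also: 0% = DMSO wells with enzyme and 100% = wells lacking Arfgap1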
Target sequence (Q62848 1-136 limits assumed): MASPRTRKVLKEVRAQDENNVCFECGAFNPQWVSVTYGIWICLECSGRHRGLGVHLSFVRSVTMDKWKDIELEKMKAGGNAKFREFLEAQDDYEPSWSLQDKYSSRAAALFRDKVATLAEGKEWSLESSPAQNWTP
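Repeats: one replicate per compound; assay system: rat Arfgap1 catalytic domain, aa 1-136; times: enzyme reaction 120 min at 25 °C after 20 min preincubation; detection: FP of antibody-bound GDP Alexa 633 tracer, ex 620/em 688 nm; benchmarks: high control wells lacking Arfgap1, low control full reaction with DMSO; reagent: human ARF1(Δ1-17)-GTP substrate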
proCasp7 act = procaspase-7 activators, primary screen, counter-screen for procaspase-3 activator project, biochemical, absorbance, HTS, human; Caspase-7 (Homo sapiens), P55210; 330,000 compounds, 0.093% hits; recombinant procaspase-7, Ac-DEVD-pNA absorbance 405 nm; D23A/D198A/D206A triple mutant, cannot self-cleave; scale: DMSO 0, 5 µM enzyme 100; activation, % at 8.5 µM;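 active = percent activation above the screen-wide mean plus 3 SD, cut at about 25% in these data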
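Assay system: Uncleavable procaspase-7 mutant enzyme / Input: 2 µM procaspase-7 mutant as dispensed / Dosing: single nominal 8.5 µM compound dose, 0.8% DMSO final / Timing: 1 h enzyme–compound preincubation and 2 h substrate reaction, both 25 °C / Detection: p-Nitroaniline absorbance at 405 nm, read at 0 and 120 min / Replication: singlicate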
LANA-H2B inh = blockers of LANA interaction with H2A/H2B – biochemical, FP readout, HTS, primary screen; cell-free LANA-H2A/H2B peptide, fluorescence polarization; inhibition, % (test concentration not listed); 320,000 compounds, 0.6% hits; in the data active = inhibition mostly above about 10%, no sharp cut-off; inactive = mostly below about 6.7%
proCasp3 act = activators of human procaspase-3 D3A mutant, primary screen, biochemical, absorbance, PC-3 D3A mutant, single concentration; Caspase-3 (Homo sapiens), P42574; recombinant procaspase-3 D3A, Ac-DEVD-pNA absorbance 405 nm; activation, % at 8.5 µM; 330,000 compounds, 0.11% hits; AID 463141, 2010;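 active = activation above the mean of all tested compounds plus 3 SD, cut at about 21% in these data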;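 also: 0% = DMSO alone and 100% = DMSO wells spiked with extra 5 µM PC-3 D3A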
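Evaluation: percent activation relative to control range; Material: Procaspase-3 D3A mutant, all three cleavage aspartates alanine; Compound: single dose, 8.5 µM nominal compound, 0.8% DMSO; Replication: one well per compound; Signal: absorbance at 405 nm, 0 and 120 min; Schedule: 1 h preincubation plus 2 h reaction at 25 °C.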
CR mimetic CP = superoxide lowering in aged yeast cells, confirmation, cherry picked compounds | shares compounds with CR mimetic SO | S. cerevisiae aging, superoxide DHE fluorescence; hits give low values | superoxide response (% of plate), % at 10 µM | 850 compounds, 1% hits;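 active = superoxide signal below 65% of the plate average of sample wells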;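 also: cells aged with compound for 7 days at 30 degrees C before staining; 100% equals mean DHE fluorescence of all compound wells on the plate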
DHE counter = DHE quenching or ROS scavenging interference in aged yeast, artefact control for yeast caloric restriction mimetic project, S. cerevisiae BY4741, flow cytometry | fluorescence response, % at 10 µM | DHE fluorescence; hits give low values | 850 tested, under 10 active | shares compounds with CR mimetic SO;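 active = fluorescence response below 15%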;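 also: percent of the mean fluorescence averaged over all compound wells on the plate; lower means stronger quenching of DHE signal or ROS scavenging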
* hit, by the source's call; . = not tested or not shown.

SMILES	ASAP1 inh	CR mimetic SO	ARFGAP1 inh	proCasp7 act	LANA-H2B inh	proCasp3 act	CR mimetic CP	DHE counter
OC(c1ccccc1)c1nc(-c2ccc3c(c2)OCO3)cs1 (stereo not drawn)	-7.4	.	5.3	.	.	.	.	.
Cc1nc2cc(N=NC3=C(O)CCCC3=O)ccc2s1	9.5	107.9	1.9	-25.7	6.9	-6.4	.	.
Cc1cc(C)c(S(=O)(=O)Nc2ccc(O)cc2)c(C)c1	8.8	94.0	8.3	-0.5	-0.2	1.7	121.4	120.8
CCCc1[nH]nc2c1C(c1cc(OC)cc(OC)c1)C(C#N)=C(N)O2 (stereo not drawn)	-8.1	93.0	6.5	-11.8	4.3	-11.1	.	.
CCNC(=O)C1CCCN(C(=O)c2cccc3ccccc23)CC1 (stereo not drawn)	-2.6	.	0.7	.	.	.	.	.
COc1cc(SC)ccc1C(=O)N1CCN(c2ccccc2F)CC1	-3.9	121.0	-1.1	0.7	-2.4	12.0	120.1	119.0
OCCOCCn1c2ccccc2c2ccccc21	-6.6	79.6	5.3	12.4	2.8	6.5	95.0	91.9
CCCNS(=O)(=O)c1ccc(NC(=O)c2cccnc2)cc1	-6.9	57.7*	0.5	10.9	-0.8	-7.6	115.2	107.0
COc1ccccc1-c1nnc(NC(=O)c2ccc(S(=O)(=O)N3CCOCC3)cc2)o1	6.1	92.9	14.3	12.1	0.0	1.4	90.9	93.3
Nc1nc(SCc2ccc(Br)cc2)n[nH]1	-4.7	48.9*	4.2	-6.0	-1.0	-0.8	101.8	92.3
Cc1ccccc1NC(=O)c1nc(S(C)(=O)=O)ncc1Cl	7.2	107.7	-0.4	-2.2	3.4	-14.9	98.7	91.2
COc1cccc(CNC(=O)[C@H]2CCCN2C(=O)[C@H]2CCCN2C(=O)c2cccc(OC)c2)c1	-9.0	.	-3.2	.	.	.	.	.
O=C(c1cccc(F)c1)N1CCN(c2cccc(C(F)(F)F)c2)CC1	0.0	100.2	4.7	-4.8	0.2	14.5	92.5	88.7
CC(C)CC(c1nnnn1Cc1ccc2c(c1)OCO2)N1CCC(C(N)=O)CC1 (stereo not drawn)	8.5	104.4	4.5	4.5	0.1	-1.6	.	.
COc1ccc(-c2c(C(=O)O)nc3ccccc3c2C(=O)O)cc1	6.4	62.3*	5.9	1.4	9.1	-1.8	110.0	98.6
CCOC(=O)N[C@H](C(=O)N1CCC[C@H]1C(=O)NC1CCCC1)C1CCCCC1	8.4	.	0.8	.	.	.	.	.
CCN(CC)C(=O)CSc1nnc(-c2ccccc2)o1	-18.2	97.9	3.5	0.2	3.7	-0.5	95.5	95.9
Cn1c(=O)c2[nH]c(N3CCCCC3)nc2n(C)c1=O	-14.1	65.5*	2.8	1.9	1.6	-14.6	80.3	89.8
CC(C)C[C@H](NC(=O)c1ccco1)C(=O)N1CCC[C@H]1C(=O)NCc1ccccc1	-5.5	.	6.8	.	.	.	.	.
Cc1ccc(S(=O)(=O)c2nnn3c2nc(NCCCN2CCCC2=O)c2ccccc23)cc1C	-0.2	85.8	8.8	-2.6	4.8	6.2	.	.
CCOc1cc(/C=N/NC(=O)C(O)(c2ccccc2)c2ccccc2)ccc1OC(=O)c1ccco1	-1.6	101.0	-2.0	2.1	7.2	0.7	.	.
